Measurements of several laboratories.
Each line is one published result; the experiments were not run side by side.
Target: Tyrosine-protein kinase ITK/TSK (ITK, Homo sapiens, UniProt Q08881)
Residues used in one study (Q08881 1-620): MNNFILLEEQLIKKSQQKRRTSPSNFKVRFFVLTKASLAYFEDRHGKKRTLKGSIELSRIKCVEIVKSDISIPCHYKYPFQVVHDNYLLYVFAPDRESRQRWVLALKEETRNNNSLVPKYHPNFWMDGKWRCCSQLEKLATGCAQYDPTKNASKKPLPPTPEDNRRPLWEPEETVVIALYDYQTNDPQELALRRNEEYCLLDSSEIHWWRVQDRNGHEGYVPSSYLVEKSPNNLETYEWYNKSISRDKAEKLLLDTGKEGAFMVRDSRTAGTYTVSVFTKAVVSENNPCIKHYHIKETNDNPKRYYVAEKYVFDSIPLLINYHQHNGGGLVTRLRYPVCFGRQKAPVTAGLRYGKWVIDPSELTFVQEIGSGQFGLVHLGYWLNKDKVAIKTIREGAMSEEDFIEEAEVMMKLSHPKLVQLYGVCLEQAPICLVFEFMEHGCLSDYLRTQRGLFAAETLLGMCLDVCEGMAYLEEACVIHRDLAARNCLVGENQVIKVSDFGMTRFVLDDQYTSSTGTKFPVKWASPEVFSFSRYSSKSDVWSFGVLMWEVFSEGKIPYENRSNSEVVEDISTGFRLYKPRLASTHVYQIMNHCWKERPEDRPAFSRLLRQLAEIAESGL

N#CC1(c2ccccn2)CCN(Cc2cc(C(=O)O)c(=O)n3ccccc23)CC1 — remaining binding (cell-free assay; competition with immobilised ligand; 1 µM): 100%
Cn1cc(-c2cccc(N3CCc4c(sc5c4CC(C)(C)C5)C3=O)c2CO)cc(Nc2ccncn2)c1=O — inhibition (enzyme activity; inhibitor; 1 µM): 6%
Cc1nn(C)cc1-c1nc2c(N3CCN(Cc4ccc(Cl)cc4)CC3)c(Cl)cnc2[nH]1 — remaining binding (binding; competition with immobilised ligand; 1 µM): 100%
O=c1[nH]c2ccccc2n1C1CCN(Cc2ccc(-c3[nH]c4cc5ncnc5cc4nc3-c3ccccc3)cc2)CC1 — remaining signal (cell-free assay; 0.5 µM): 99.8%
Nc1ncc(-c2nc(N3CCOCC3)nc(N3CCOCC3)n2)c(C(F)F)n1 — remaining binding (binding; competition with immobilised ligand; 10 µM): 44%
Cn1cc(-c2cc(F)cc(N3CCn4c(cc5c4CCCC5)C3=O)c2CO)cc(Nc2ccc(N3CCN(C4COC4)CC3)cn2)c1=O — inhibition (enzyme activity; inhibitor; 0.1 µM): 4%
CC(C)(C)c1cc(C=C(C#N)C#N)cc(Br)c1O — remaining activity (enzyme activity; inhibitor; 0.5 µM): 98.4%
COc1ncccc1-c1cnn2ccc(N3CCN(C(=O)OC(C)C)CC3)nc12 — remaining binding (binding; competition with immobilised ligand; 1 µM): 100%
Cn1cncc1[C@@](O)(COc1ccc(C#N)cc1-c1ccc(OC(F)(F)F)cc1)c1ccc(C#N)cc1 — remaining binding (cell-free assay; competition with immobilised ligand; 1 µM): 100%
